# Reference: ChEMBL document CHEMBL4346672, “Antimicrobial and KPC/AmpC inhibitory activity of functionalized benzosiloxaboroles” (Eur J Med Chem, 2019)
# The source made the active and inactive calls. The calls are words filed in the database; no cut-off is given here.
# Tests used:
# Acinetobacter baumannii [1] = experiment: Antibacterial activity against Acinetobacter baumannii ATCC 19606 assessed as fold reduction of MIC in presence of efflux pump inhibitor PAbetaN incubated for 18 hrs by broth microdilution method; assay type: functional
# Outline: (§1)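 MICs determined with and without PAβN at 50 mg/L in Mueller-Hinton broth containing 1 mM MgSO₄. 2-fold serial dilutions per CLSI. Fold change taken from the paired MICs after 35 °C, 18 h.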
# [2] = tested on: Staphylococcus epidermidis; experiment: Antibacterial activity against Staphylococcus epidermidis ATCC 12228 measured after 18 hrs by CLSI broth dilution method; assay type: functional; settings: ATCC 12228, 18 h
# Outline: (§2)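 Broth MIC in Mueller-Hinton II broth following CLSI, compounds dissolved in DMSO. Strains subcultured twice on tryptic soy agar before testing. Growth read after 35 °C, 18 h.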
# Proteus mirabilis [3] = experiment: Antibacterial activity against Proteus mirabilis ATCC 12453 assessed as fold reduction of MIC in presence of efflux pump inhibitor PAbetaN incubated for 18 hrs by broth microdilution method; assay type: functional; outline: as §1
# Escherichia coli [4] = experiment: Antibacterial activity against Escherichia coli ATCC 25922 assessed as diameter of zone inhibition measured after 18 hrs by CLSI disc diffusion method; assay type: functional
# Outline: (§3)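 Disc diffusion on Mueller-Hinton II agar. Compounds dissolved in DMSO. Strains stored at -80 °C and subcultured twice on tryptic soy agar before testing. Inhibition zones read after 35 °C, 18 h.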
# [5] = tested on: Bordetella bronchiseptica; experiment: Antibacterial activity against Bordetella bronchiseptica ATCC 4617 assessed as diameter of zone inhibition measured after 18 hrs by CLSI disc diffusion method; assay type: functional; outline: as §3
# [6] = Dissociation constant, pKa1 of compound in 0.1 M NaOH by potentiometric analysis; assay type: physicochemical
# Staphylococcus aureus = experiment: Antibacterial activity against Staphylococcus aureus ATCC 6538P measured after 18 hrs by CLSI broth dilution method; assay type: functional; outline: as §2
# Candida albicans = experiment: Antifungal activity against Candida albicans ATCC 90028 assessed as decrease in fungal cell growth at 0.78 to 12.5 mg/L incubated for 24 hrs by CLSI broth dilution method; assay type: functional; settings: ATCC 90028, 24 h
# Outline: (§4)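 Yeast broth dilution in RPMI 1640 with 2% glucose, compounds in DMSO. Yeasts pre-grown on Sabouraud dextrose agar. Growth read after 35 °C, 24 h.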
# [7] = tested on: Meyerozyma guilliermondii; experiment: Antifungal activity against Candida guilliermondii IBA 155 assessed as diameter of zone inhibition incubated for 24 hrs by CLSI disc diffusion method; assay type: functional
# Outline: (§5)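 Yeast disc diffusion on Mueller-Hinton agar supplemented with 2% glucose and 0.5 mg/L methylene blue. Compounds in DMSO. Yeasts subcultured on Sabouraud dextrose agar before testing. Zones read after 35 °C, 24 h.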
# Klebsiella pneumoniae = experiment: Antibacterial activity against Klebsiella pneumoniae ATCC 13883 assessed as fold reduction of MIC in presence of efflux pump inhibitor PAbetaN incubated for 18 hrs by broth microdilution method; assay type: functional; outline: as §1
# Saccharomyces cerevisiae [8] = experiment: Antifungal activity against Saccharomyces cerevisiae ATCC 9763 diameter of zone inhibition incubated for 24 hrs by CLSI disc diffusion method; assay type: functional
# Outline: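 Disc-diffusion run on Mueller-Hinton II agar with 2% glucose and 0.5 mg/L methylene blue, using compounds in DMSO. Yeast was precultured on Sabouraud dextrose agar (24–48 h, 30 °C). Zones read after 24 h at 35 °C.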
# Burkholderia cepacia = experiment: Antibacterial activity against Burkholderia cepacia ATCC 25416 measured after 18 hrs by CLSI broth dilution method; assay type: functional; settings: ATCC 25416, 18 h; outline: as §2
# Enterococcus faecalis = experiment: Antibacterial activity against Enterococcus faecalis ATCC 29212 measured after 18 hrs by CLSI broth dilution method; assay type: functional; settings: ATCC 29212, 18 h; outline: as §2
# Candida parapsilosis = experiment: Antifungal activity against Candida parapsilosis ATCC 22019 assessed as diameter of zone inhibition incubated for 24 hrs by CLSI disc diffusion method; assay type: functional; outline: as §5
# [9] = tested on: Stenotrophomonas maltophilia; experiment: Antibacterial activity against Stenotrophomonas maltophilia ATCC 13637 measured after 18 hrs by CLSI broth dilution method; assay type: functional; settings: ATCC 13637, 18 h; outline: as §2
# Enterobacter cloacae [10] = experiment: Antibacterial activity against Enterobacter cloacae DSM 6234 assessed as fold reduction of MIC in presence of efflux pump inhibitor PAbetaN incubated for 18 hrs by broth microdilution method; assay type: functional; outline: as §1
# [11] = tested on: Staphylococcus epidermidis; experiment: Antibacterial activity against Staphylococcus epidermidis ATCC 12228 assessed as diameter of zone inhibition measured after 18 hrs by CLSI disc diffusion method; assay type: functional; outline: as §3
# Bacillus subtilis = experiment: Antibacterial activity against Bacillus subtilis ATCC 6633 assessed as diameter of zone inhibition measured after 18 hrs by CLSI disc diffusion method; assay type: functional; outline: as §3
# [12] = tested on: Meyerozyma guilliermondii; experiment: Antifungal activity against Candida guilliermondii IBA 155 assessed as decrease in fungal cell growth at 0.78 to 12.5 mg/L incubated for 24 hrs by CLSI broth dilution method; assay type: functional; settings: IBA 155, 24 h; outline: as §4
# Enterococcus faecium = experiment: Antibacterial activity against Enterococcus faecium ATCC 6057 assessed as diameter of zone inhibition measured after 18 hrs by CLSI disc diffusion method; assay type: functional; outline: as §3
# Pseudomonas aeruginosa [13] = experiment: Antibacterial activity against Pseudomonas aeruginosa ATCC 27853 assessed as diameter of zone inhibition measured after 18 hrs by CLSI disc diffusion method; assay type: functional, organism-based; outline: as §3
# Candida tropicalis [14] = experiment: Antifungal activity against Candida tropicalis IBA 171 assessed as decrease in fungal cell growth at 0.78 to 12.5 mg/L incubated for 24 hrs by CLSI broth dilution method; assay type: functional; settings: IBA 171, 24 h; outline: as §4
# Enterobacter cloacae [15] = experiment: Antibacterial activity against Enterobacter cloacae DSM 6234 measured after 18 hrs by CLSI broth dilution method; assay type: functional; settings: DSM 6234, 18 h; outline: as §2
# Pseudomonas aeruginosa [16] = experiment: Antibacterial activity against Pseudomonas aeruginosa ATCC 27853 assessed as fold reduction of MIC in presence of efflux pump inhibitor PAbetaN incubated for 18 hrs microdilution method; assay type: functional; outline: as §1
# Acinetobacter baumannii [17] = experiment: Antibacterial activity against Acinetobacter baumannii ATCC 19606 assessed as diameter of zone inhibition measured after 18 hrs by CLSI disc diffusion method; assay type: functional; outline: as §3
# Serratia marcescens [18] = experiment: Antibacterial activity against Serratia marcescens ATCC 13880 assessed as fold reduction of MIC in presence of efflux pump inhibitor PAbetaN incubated for 18 hrs by broth microdilution method; assay type: functional; outline: as §1
# Saccharomyces cerevisiae [19] = experiment: Antifungal activity against Saccharomyces cerevisiae ATCC 9763 assessed as decrease in fungal cell growth at 0.78 to 12.5 mg/L incubated for 24 hrs by CLSI broth dilution method; assay type: functional; settings: ATCC 9763, 24 h
# Outline: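 Yeast strain subcultured on Sabouraud dextrose agar for 24–48 h at 30 °C before testing. Compounds dissolved in DMSO.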
# Escherichia coli [20] = experiment: Antibacterial activity against Escherichia coli ATCC 25922 measured after 18 hrs by CLSI broth dilution method; assay type: functional; settings: ATCC 25922, 18 h; outline: as §2
# Proteus mirabilis [21] = experiment: Antibacterial activity against Proteus mirabilis ATCC 12453 assessed as diameter of zone inhibition measured after 18 hrs by CLSI disc diffusion method; assay type: functional; outline: as §3
# Serratia marcescens [22] = settings: ATCC 13880
# Candida tropicalis [23] = experiment: Antifungal activity against Candida tropicalis IBA 171 assessed as diameter of zone inhibition incubated for 24 hrs by CLSI disc diffusion method; assay type: functional; outline: as §5
# Enterobacter cloacae [24] = experiment: Antibacterial activity against Enterobacter cloacae DSM 6234 assessed as diameter of zone inhibition measured after 18 hrs by CLSI disc diffusion method; assay type: functional; outline: as §3
SMILES,fold change (FC) (Acinetobacter baumannii [1]),MIC [2],fold change (FC) (Proteus mirabilis [3]),diameter of the inhibition zone (DIZ) (Escherichia coli [4]),diameter of the inhibition zone (DIZ) [5],pKa [6],MIC (Staphylococcus aureus),MIC (Candida albicans),diameter of the inhibition zone (DIZ) [7],fold change (FC) (Klebsiella pneumoniae),diameter of the inhibition zone (DIZ) (Saccharomyces cerevisiae [8]),MIC (Burkholderia cepacia),MIC (Enterococcus faecalis),diameter of the inhibition zone (DIZ) (Candida parapsilosis),MIC [9],fold change (FC) (Enterobacter cloacae [10]),diameter of the inhibition zone (DIZ) [11],diameter of the inhibition zone (DIZ) (Bacillus subtilis),MIC [12],diameter of the inhibition zone (DIZ) (Enterococcus faecium),also measured
C[Si]1(C)OB(O)c2ccc(C(F)(F)F)cc21,16,25 µg/mL,2,inactive,inactive,6.6,50 µg/mL,50 µg/mL,16 mm,16,15 mm,> 400 µg/mL,50 µg/mL,12 mm,400 µg/mL,16,20 mm,47 mm,200 µg/mL,14 mm,diameter of the inhibition zone (DIZ) (Pseudomonas aeruginosa [13]): inactive; MIC (Candida tropicalis [14]): 25 µg/mL; MIC (Enterobacter cloacae [15]): > 400 µg/mL; fold change (FC) (Pseudomonas aeruginosa [16]): 8; diameter of the inhibition zone (DIZ) (Acinetobacter baumannii [17]): 13 mm; fold change (FC) (Serratia marcescens [18]): 2; MIC (Saccharomyces cerevisiae [19]): 200 µg/mL; MIC (Escherichia coli [20]): > 400 µg/mL; diameter of the inhibition zone (DIZ) (Proteus mirabilis [21]): inactive; DIZ (Serratia marcescens [22]): inactive; diameter of the inhibition zone (DIZ) (Candida tropicalis [23]): 13 mm; diameter of the inhibition zone (DIZ) (Enterobacter cloacae [24]): inactive
C[Si]1(C)OB(O)c2cc(B(O)O)cc(F)c21,4,50 µg/mL,4,inactive,inactive,6.6,50 µg/mL,400 µg/mL,inactive,8,inactive,> 400 µg/mL,400 µg/mL,inactive,> 400 µg/mL,32,29 mm,22 mm,400 µg/mL,11 mm,diameter of the inhibition zone (DIZ) (Pseudomonas aeruginosa [13]): inactive; MIC (Candida tropicalis [14]): 400 µg/mL; MIC (Enterobacter cloacae [15]): > 400 µg/mL; fold change (FC) (Pseudomonas aeruginosa [16]): 2; diameter of the inhibition zone (DIZ) (Acinetobacter baumannii [17]): inactive; fold change (FC) (Serratia marcescens [18]): 2; MIC (Saccharomyces cerevisiae [19]): 400 µg/mL; MIC (Escherichia coli [20]): > 400 µg/mL; diameter of the inhibition zone (DIZ) (Proteus mirabilis [21]): inactive; DIZ (Serratia marcescens [22]): inactive; diameter of the inhibition zone (DIZ) (Candida tropicalis [23]): inactive; diameter of the inhibition zone (DIZ) (Enterobacter cloacae [24]): inactive
C[Si]1(C)OB(O)c2cccc(F)c21,4,25 µg/mL,2,17 mm,inactive,7.2,50 µg/mL,50 µg/mL,30 mm,16,45 mm,> 400 µg/mL,200 µg/mL,20 mm,200 µg/mL,32,39 mm,28 mm,12.5 µg/mL,12 mm,diameter of the inhibition zone (DIZ) (Pseudomonas aeruginosa [13]): inactive; MIC (Candida tropicalis [14]): 50 µg/mL; MIC (Enterobacter cloacae [15]): > 400 µg/mL; fold change (FC) (Pseudomonas aeruginosa [16]): 16; diameter of the inhibition zone (DIZ) (Acinetobacter baumannii [17]): 11 mm; fold change (FC) (Serratia marcescens [18]): 4; MIC (Saccharomyces cerevisiae [19]): 6.25 µg/mL; MIC (Escherichia coli [20]): 400 µg/mL; diameter of the inhibition zone (DIZ) (Proteus mirabilis [21]): 16 mm; DIZ (Serratia marcescens [22]): inactive; diameter of the inhibition zone (DIZ) (Candida tropicalis [23]): 14 mm; diameter of the inhibition zone (DIZ) (Enterobacter cloacae [24]): inactive
C[Si]1(C)OB(O)c2cccc(B(O)O)c21,2,200 µg/mL,0,inactive,inactive,7.4,400 µg/mL,> 400 µg/mL,inactive,4,inactive,> 400 µg/mL,> 400 µg/mL,inactive,> 400 µg/mL,8,22 mm,15 mm,> 400 µg/mL,inactive,diameter of the inhibition zone (DIZ) (Pseudomonas aeruginosa [13]): inactive; MIC (Candida tropicalis [14]): 400 µg/mL; MIC (Enterobacter cloacae [15]): > 400 µg/mL; fold change (FC) (Pseudomonas aeruginosa [16]): 4; diameter of the inhibition zone (DIZ) (Acinetobacter baumannii [17]): inactive; fold change (FC) (Serratia marcescens [18]): 2; MIC (Saccharomyces cerevisiae [19]): 50 µg/mL; MIC (Escherichia coli [20]): > 400 µg/mL; diameter of the inhibition zone (DIZ) (Proteus mirabilis [21]): inactive; DIZ (Serratia marcescens [22]): inactive; diameter of the inhibition zone (DIZ) (Candida tropicalis [23]): inactive; diameter of the inhibition zone (DIZ) (Enterobacter cloacae [24]): inactive
